Assay results gathered from unrelated publications.
Compare with care: the assays were run in different laboratories.
Target: Serine/threonine-protein kinase Nek9 (NEK9, Homo sapiens, UniProt Q8TD19)
One construct used (Q8TD19 1-979): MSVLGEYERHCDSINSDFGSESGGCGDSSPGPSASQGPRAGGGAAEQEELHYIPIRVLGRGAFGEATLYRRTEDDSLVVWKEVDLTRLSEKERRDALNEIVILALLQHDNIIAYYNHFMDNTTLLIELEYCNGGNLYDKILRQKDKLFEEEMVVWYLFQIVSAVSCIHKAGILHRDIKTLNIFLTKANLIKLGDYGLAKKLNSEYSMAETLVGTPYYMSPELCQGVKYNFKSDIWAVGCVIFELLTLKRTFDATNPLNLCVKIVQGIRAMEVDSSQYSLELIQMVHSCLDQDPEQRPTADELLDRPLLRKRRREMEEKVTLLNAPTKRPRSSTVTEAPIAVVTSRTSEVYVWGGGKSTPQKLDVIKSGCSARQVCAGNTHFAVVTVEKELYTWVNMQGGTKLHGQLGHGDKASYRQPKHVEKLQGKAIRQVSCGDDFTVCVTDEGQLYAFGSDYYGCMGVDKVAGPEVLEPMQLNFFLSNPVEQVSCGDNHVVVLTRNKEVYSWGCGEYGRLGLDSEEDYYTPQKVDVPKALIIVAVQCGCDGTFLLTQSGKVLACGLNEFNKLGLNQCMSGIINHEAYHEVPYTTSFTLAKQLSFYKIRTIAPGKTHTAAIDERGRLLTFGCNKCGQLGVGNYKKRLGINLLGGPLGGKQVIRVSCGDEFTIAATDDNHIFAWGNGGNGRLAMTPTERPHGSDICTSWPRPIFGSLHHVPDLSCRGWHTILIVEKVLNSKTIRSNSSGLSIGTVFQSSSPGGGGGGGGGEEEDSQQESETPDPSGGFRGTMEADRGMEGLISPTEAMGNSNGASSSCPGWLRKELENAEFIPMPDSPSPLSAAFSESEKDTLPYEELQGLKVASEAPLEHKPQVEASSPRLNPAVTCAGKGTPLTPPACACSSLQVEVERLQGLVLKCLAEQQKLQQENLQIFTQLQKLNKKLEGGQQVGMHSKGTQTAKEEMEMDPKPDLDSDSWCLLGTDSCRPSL

CC(C)(C)c1cc(C=C(C#N)C#N)cc(Br)c1O
remaining activity (enzyme activity, inhibitor; 0.5 µM): 103%

CCN1CCN(Cc2ccc(NC(=O)c3ccc(C)c(Oc4ccnc5[nH]ccc45)c3)cc2C(F)(F)F)CC1
inhibition (target engagement in cells, inhibitor, chemoproteomics; Huh-7; 10 µM): -10.9%

Nc1ncc(-c2nc(N3CCOCC3)nc(N3CCOCC3)n2)c(C(F)F)n1
remaining binding (binding, competition with immobilised ligand; 10 µM): 92%

O=c1[nH]c2ccccc2n1C1CCN(Cc2ccc(-c3[nH]c4cc5ncnc5cc4nc3-c3ccccc3)cc2)CC1
remaining signal (cell-free assay; 0.5 µM): 99.2%

Cn1cc(-c2cccc(N3CCc4c(sc5c4CC(C)(C)C5)C3=O)c2CO)cc(Nc2ccncn2)c1=O
inhibition (enzyme activity, inhibitor; 1 µM): -1%

COc1ncccc1-c1cnn2ccc(N3CCN(C(=O)OC(C)C)CC3)nc12
remaining binding (binding, competition with immobilised ligand; 1 µM): 100%

Cn1cc(-c2cc(F)cc(N3CCn4c(cc5c4CCCC5)C3=O)c2CO)cc(Nc2ccc(N3CCN(C4COC4)CC3)cn2)c1=O
inhibition (enzyme activity, inhibitor; 0.1 µM): 6%

Cn1cncc1[C@](O)(COc1ccc(C#N)cc1-c1ccc(OC(F)(F)F)cc1)c1ccc(C#N)cc1
remaining binding (cell-free assay, competition with immobilised ligand; 1 µM): 72%
